Source: ChEMBL document CHEMBL4004784, “Antioxidant Hydroanthraquinones from the Marine Algal-Derived Endophytic Fungus Talaromyces islandicus EN-501” (J Nat Prod, 2017)
≈ marks a conversion by molar mass, not a printed value. Calls of active or inactive are those of the source. The calls are words filed in the database; no cut-off is given here.

Key:
Escherichia coli = experiment: Antimicrobial activity against Escherichia coli EMBLC-1 by XTT assay; assay type: functional
Outline: (§1)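 Microplate assay on bacterial strains supplied by the Institute of Oceanology, Chinese Academy of Sciences, with chloramphenicol as the positive control.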

Edwardsiella tarda = experiment: Antimicrobial activity against Edwardsiella tarda QDIO-2 by XTT assay; assay type: functional; outline: as §1
Staphylococcus aureus = experiment: Antimicrobial activity against Staphylococcus aureus EMBLC-2 by XTT assay; assay type: functional; outline: as §1
[1] = Antioxidant activity assessed as DPPH radical scavenging activity; assay type: functional
Outline: (§2)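 Radical scavenging of pure compounds against DPPH and ABTS radicals, run by previously published methods and reported as IC50 in μM. Positive controls were BHT for DPPH and ascorbic acid for ABTS.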

[2] = Antioxidant activity assessed as ABTS radical scavenging activity; assay type: functional; outline: as §2
A2780 [3] = experiment: Cytotoxicity against human A2780 cells after 72 hrs by MTT assay; assay type: functional, cell-based; conditions: A2780, 72 h
[4] = Cytotoxicity against human A2780cis cells after 72 hrs by MTT assay; assay type: functional, cell-based
A2780 [5] = experiment: Cytotoxicity against human A2780 cells at 100 uM after 72 hrs by MTT assay; assay type: functional, cell-based
A2780cis = experiment: Cytotoxicity against human A2780cis cells at 100 uM after 72 hrs by MTT assay; assay type: functional, cell-based

Row | Compound | MIC (Escherichia coli) | MIC (Edwardsiella tarda) | MIC (Staphylococcus aureus) [µg/mL] | IC50 [1] [µM] | IC50 [2] [µM] | IC50 (A2780 [3]) [µM] | IC50 [4] [µM] | Activity (A2780 [5]) | Activity (A2780cis)
1 | Cc1cc(C(C)(C)C)c(O)c(C(C)(C)C)c1 [BUTYLATED HYDROXYTOLUENE] | – | – | – | 61 | – | – | – | – | –
2 | O=C1c2c(O)cc(CO)c(O)c2[C@H](O)[C@H]2C[C@@H](O)CC[C@H]12 | 16 µg/mL (≈ 54.4 µM) | 32 µg/mL (≈ 109 µM) | 2 (≈ 6.8 µM) | 31 | 19 | – | – | Active | Active
3 | O=C(N[C@H](CO)[C@H](O)c1ccc([N+](=O)[O-])cc1)C(Cl)Cl [CHLORAMPHENICOL] | 4 µg/mL (≈ 12.4 µM) | 2 µg/mL (≈ 6.19 µM) | 2 (≈ 6.19 µM) | – | – | – | – | – | –
4 | O=C1O[C@H]([C@@H](O)CO)C(O)=C1O [ASCORBIC ACID] | – | – | – | – | 16 | – | – | – | –

More lines, main results first:

Row | MIC (Escherichia coli) | MIC (Edwardsiella tarda) | MIC (Staphylococcus aureus) [µg/mL] | IC50 [1] [µM] | IC50 [2] [µM] | Compound | IC50 (A2780 [3]) [µM] | IC50 [4] [µM] | Activity (A2780 [5]) | Activity (A2780cis)
5 | 64 µg/mL (≈ 230 µM) | inactive | 4 (≈ 14.4 µM) | 12 | 8.3 | Cc1cc(O)c2c(c1O)[C@H](O)[C@H]1C[C@@H](O)CC[C@@H]1C2=O | > 10 | > 10 | – | –
6 | 32 µg/mL (≈ 109 µM) | 64 µg/mL (≈ 217 µM) | 4 (≈ 13.6 µM) | 52 | 31 | Cc1cc(O)c2c(c1O)[C@H](O)[C@H]1C[C@@H](O)C[C@H](O)[C@@H]1C2=O | > 10 | > 10 | – | –
7 | inactive | inactive | 8 (≈ 25.9 µM) | 30 | 24 | CO[C@@H]1c2c(O)cc(C)c(O)c2C(=O)[C@@H]2C[C@H](O)C[C@H](O)[C@@H]12 | > 10 | > 10 | – | –
8 | 32 µg/mL (≈ 109 µM) | 64 µg/mL (≈ 217 µM) | 4 (≈ 13.6 µM) | 42 | 34 | Cc1cc(O)c2c(c1O)[C@H](O)[C@H]1C[C@@H](O)C[C@@H](O)[C@@H]1C2=O | > 10 | > 10 | – | –
